Results gathered from unrelated publications.
Protocols differ between the studies behind these lines.
CYP2A6: Cytochrome P450 2A6 (CYP2A6, Homo sapiens, UniProt P11509)
Slc6a4: Sodium-dependent serotonin transporter (Slc6a4, Rattus norvegicus, UniProt P31652)

| Compound | target | assay | system | conditions | endpoint | result |
| --- | --- | --- | --- | --- | --- | --- |
| CCCN1CCN(c2ccc(-c3cncc(Cl)c3N3CCC4(CCNC4=O)CC3)cc2)CC1 | Glycogen synthase kinase-3 alpha (GSK3A, Homo sapiens, UniProt P49840) | cell-free assay |  | lysate | Kd | 1.75 µM |
| Nc1nc2c(ncn2[C@@H]2O[C@H](COP(=O)(O)OP(=O)(O)O)[C@@H](OP(=O)(O)OP(=O)(O)O)[C@H]2O)c(=O)[nH]1 | mpl (Escherichia coli, UniProt P37773) | binding, ITC |  |  | Kd | 752 µM |
| CNC(=O)[C@@]12C[C@@H]1[C@@H](n1cnc3c(NC)nc(C#C[c-]4cccc4)nc31)[C@H](O)[C@@H]2O.[Fe+2].c1cc[cH-]c1 | Adenosine receptor A3 (Mus musculus, UniProt Q61618) | ligand displacement, radioligand |  | cell membranes | Ki | 0.00546 µM |
| O=c1cc(-c2ccccc2)oc2c1ccc1ccccc12 | CYP2A6 | enzyme activity, inhibitor |  | 6 min, pH 7.6 | Ki | > 25 µM |
| CCCCN1CCC(COC(=O)c2ccc(N)c(OCF)c2)CC1 | 5-hydroxytryptamine receptor 1D (HTR1D, Homo sapiens, UniProt P28221) | cell-free assay, radioligand |  |  | Ki | > 10 µM |
| CN1CCN(Cc2cccc(Oc3ccccc3)c2)CC1 | Slc6a4 | ligand displacement, radioligand |  |  | Ki | > 20 µM |
| Cn1nnc2ccc(NC(=O)c3cccc(C(=O)O)c3)cc21 | Bromodomain-containing protein 4, BD1 (BRD4, Homo sapiens, UniProt O60885) | binding, competition with immobilised ligand |  |  | Kd | 6.9 µM |
| Cc1cc2nc3c(=O)[nH]c(=O)nc-3n(C[C@H](O)[C@H](O)[C@H](O)COP(=O)(O)OP(=O)(O)OC[C@H]3O[C@@H](n4cnc5c(N)ncnc54)[C@H](O)[C@@H]3O)c2cc1C | Far upstream element-binding protein 2 (KHSRP, Homo sapiens, UniProt Q92945) | binding |  | lysate | Kd | 0.026 µM |
| OC[C@@]12C[C@@H]1[C@@H](n1cnc3c(NC(C4CCCC4)C4CCCC4)nc(Cl)nc31)[C@H](O)[C@@H]2O | Mu-type opioid receptor (OPRM1, Homo sapiens, UniProt P35372) | cell-free assay, radioligand |  |  | Ki | 3.5 µM |
| C#Cc1cccc(-c2cc(=O)c3ccccc3o2)c1 | CYP2A6 | enzyme activity, inhibitor |  | 6 min, pH 7.6 | Ki | > 25 µM |
| COc1cc2c(cc1OC)C(=O)N(CCCCN1C(=O)/C(=N\NC(=S)N(C)C)c3ccccc31)CC2 | ATP-dependent translocase ABCB1 (ABCB1, Homo sapiens, UniProt P08183) | transporter efflux, inhibitor, fluorescence | MDCK-MDR1 |  | EC50 | 11 µM |
| C#Cc1ccc2cc(-c3ccccc3)c(=O)oc2c1 | CYP2A6 | enzyme activity, inhibitor |  | 6 min, pH 7.6 | Ki | > 25 µM |
| c1ccc(-n2nnnc2N2CCNCC2)cc1 | Slc6a4 | ligand displacement, radioligand |  |  | Ki | > 20 µM |
| O=C(NCC1CC1)c1cc(N2CC[C@H](O)C2)nc(N2CCC[C@@H](c3ccccc3)C2)n1 | N-acyl-phosphatidylethanolamine-hydrolyzing phospholipase D (Napepld, Mus musculus, UniProt Q8BH82) | enzyme activity, inhibitor, fluorescence |  |  | Ki | 0.18 µM |
| C#Cc1ccccc1-c1cc(=O)c2ccccc2o1 | CYP2A6 | enzyme activity, inhibitor |  | 6 min, pH 7.6 | Ki | > 25 µM |
| COc1cc(C2Oc3c(OC)cccc3C3CC(c4cc(C)ccc4O)=NN32)ccc1O (centres unmarked) | Prostaglandin E synthase 3 (Homo sapiens, UniProt Q15185) | binding, MST |  |  | Kd | 1.18 µM |
| CC(=O)N[C@H](C(=O)N1C[C@H](O)C[C@H]1C(=O)NCc1ccc(-c2scnc2C)cc1)C(C)(C)SCCCCCCNC(=O)C[C@@H]1N=C(c2ccc(Cl)cc2)c2c(sc(C)c2C)-n2c(C)nnc21 | Bromodomain-containing protein 4, BD2 (BRD4, Homo sapiens, UniProt O60885) | binding |  |  | Kd | 0.044 µM |
